Data set [1] deals with T1, Prostacyclin receptor (Homo sapiens, UniProt P43119). The experiment in a line: Displacement of [3H]iloprost from IP receptor in human platelet membrane. Format: cell membranes. The essentials: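 Filter binding with 0.01 μM [3H]-iloprost and 50 μg human platelet membranes. Incubated 1 h at room temperature in 20 mM Hepes, 5 mM MgCl2, pH 7.4, with or without compound. Compound serially diluted in DMSO, final DMSO 1–10%. Filtered, washed twice with PBS, counted by scintillation.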

Data set [2] deals with T1, Prostacyclin receptor. The experiment in a line: Antagonist activity at human IP receptor in HEL 92.1.7 cells assessed as inhibition of iloprost-induced cAMP production. Format: functional, cell-based. In short, it runs like this: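 HEL 92.1.7 cells cultured in RPMI with 10% FBS, 10 mM Hepes, 1 mM sodium pyruvate, penicillin/streptomycin. 5000 cells preincubated 15 min at 37 °C with compound in 5 mM Hepes, 0.05% BSA buffer. Stimulated with 0.01 μM iloprost for 15 min at 37 °C. cAMP read by LANCE TR-FRET kit. Data normalized to max/min controls; IC50 from curve fit.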
(Cyclic AMP is a second messenger, typically raised through Gs and lowered through Gi signalling.)

Data set [3] in a line: Metabolic stability in human liver microsomes after 30 mins. Format: ADME, Microsome. The conditions noted are these: read-out: Stability. In short, it runs like this: (§1)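 Human or rat liver microsomes, […], incubated 30 min with compound; percent parent remaining.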
(Liver microsomes are vesicles of endoplasmic reticulum, rich in cytochrome P450 enzymes.)

Data set [4] can be described thus: Metabolic stability in rat liver microsome after 30 mins. It is filed as ADME. The note with it: liver microsomes, read-out: Stability. The essentials:
as §1

A further data set has as its target T2, Cytochrome P450 1A2 (Homo sapiens, UniProt P05177).
T2 sequence (P05177 whole entry): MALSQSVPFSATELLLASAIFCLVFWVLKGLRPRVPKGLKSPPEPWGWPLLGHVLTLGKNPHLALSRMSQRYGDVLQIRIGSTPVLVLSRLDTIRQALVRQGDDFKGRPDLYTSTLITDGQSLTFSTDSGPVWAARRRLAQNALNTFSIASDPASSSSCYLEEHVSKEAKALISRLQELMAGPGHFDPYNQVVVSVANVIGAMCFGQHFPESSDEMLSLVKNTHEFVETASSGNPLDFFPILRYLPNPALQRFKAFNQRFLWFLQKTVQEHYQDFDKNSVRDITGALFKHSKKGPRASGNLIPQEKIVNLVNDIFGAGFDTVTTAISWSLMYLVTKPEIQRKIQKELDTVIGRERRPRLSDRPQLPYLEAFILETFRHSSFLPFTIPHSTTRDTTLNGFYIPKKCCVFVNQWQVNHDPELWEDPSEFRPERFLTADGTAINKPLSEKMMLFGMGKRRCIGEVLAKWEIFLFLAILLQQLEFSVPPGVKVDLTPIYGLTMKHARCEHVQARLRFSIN
Description: Inhibition of CYP1A2. Format: ADME.

The nature of data set [5]: Apparent permeability across Caco-2 cells. Format: ADME, cell-based. The note with it: human. For orientation: Caco-2 monolayers are a common model of the intestinal barrier.
Another data set concerns the target Cytochrome P450 2C19 (Homo sapiens, UniProt P33261). Description: Inhibition of CYP2C19. Format: ADME.
Data set [6] concerns the target Prostaglandin E2 receptor EP4 subtype (Homo sapiens, UniProt P35408). The experiment in a line: Inhibition of human recombinant EP4 receptor expressed in 293EBNA cells. Format: cell-based.
The target of a further data set is hERG (KCNH2) (Homo sapiens, UniProt Q12809). Description: Inhibition of hERG at 20 uM by rubidium efflux assay. Format: toxicity.
For the next data set, the target named is Cytochrome P450 2D6 (Homo sapiens, UniProt P10635). Description: Inhibition of CYP2D6. It is filed as ADME.
The target of a further data set is Cytochrome P450 2C9 (Homo sapiens, UniProt P11712). The experiment in a line: Inhibition of CYP2C9. It is filed as ADME.
Data set [7] has as its target Prostaglandin E2 receptor EP2 subtype (Homo sapiens, UniProt P43116). The experiment in a line: Inhibition of human recombinant EP2 receptor expressed in 293EBNA cells. Format: cell-based.
Another data set has as its target Cytochrome P450 3A4 (Homo sapiens, UniProt P08684). Description: Inhibition of CYP3A4. Format: ADME.

The record followed here is ChEMBL document CHEMBL1148848, “Discovery and preliminary evaluation of 5-(4-phenylbenzyl)oxazole-4-carboxamides as prostacyclin receptor antagonists” (Bioorg Med Chem Lett, 2007).

T1 sequence (P43119 whole entry): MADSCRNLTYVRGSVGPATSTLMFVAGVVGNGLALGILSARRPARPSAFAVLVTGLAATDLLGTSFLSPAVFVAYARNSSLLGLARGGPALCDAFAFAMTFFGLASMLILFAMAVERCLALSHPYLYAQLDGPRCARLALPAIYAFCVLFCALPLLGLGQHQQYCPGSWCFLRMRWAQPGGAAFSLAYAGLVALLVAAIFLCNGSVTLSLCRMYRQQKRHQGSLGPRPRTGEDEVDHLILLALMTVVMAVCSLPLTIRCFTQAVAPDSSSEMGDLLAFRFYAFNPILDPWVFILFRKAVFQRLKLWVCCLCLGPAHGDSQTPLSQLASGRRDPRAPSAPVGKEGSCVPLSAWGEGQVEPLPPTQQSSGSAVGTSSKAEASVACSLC
Sequence of Prostaglandin E2 receptor EP4 subtype (P35408 whole entry): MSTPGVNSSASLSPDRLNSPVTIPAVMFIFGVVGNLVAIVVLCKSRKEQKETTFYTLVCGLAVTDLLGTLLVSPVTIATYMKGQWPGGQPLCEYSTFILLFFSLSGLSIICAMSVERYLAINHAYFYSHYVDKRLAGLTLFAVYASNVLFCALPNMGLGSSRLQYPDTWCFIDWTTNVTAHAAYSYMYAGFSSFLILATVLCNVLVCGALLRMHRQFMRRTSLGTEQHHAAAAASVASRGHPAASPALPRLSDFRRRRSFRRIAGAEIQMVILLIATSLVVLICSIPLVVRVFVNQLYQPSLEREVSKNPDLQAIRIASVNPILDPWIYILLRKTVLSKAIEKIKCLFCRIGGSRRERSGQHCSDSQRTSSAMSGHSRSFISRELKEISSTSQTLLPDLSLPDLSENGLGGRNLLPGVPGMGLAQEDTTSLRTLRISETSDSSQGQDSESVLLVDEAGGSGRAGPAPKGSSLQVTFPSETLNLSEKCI
Sequence of Prostaglandin E2 receptor EP2 subtype (P43116 whole entry): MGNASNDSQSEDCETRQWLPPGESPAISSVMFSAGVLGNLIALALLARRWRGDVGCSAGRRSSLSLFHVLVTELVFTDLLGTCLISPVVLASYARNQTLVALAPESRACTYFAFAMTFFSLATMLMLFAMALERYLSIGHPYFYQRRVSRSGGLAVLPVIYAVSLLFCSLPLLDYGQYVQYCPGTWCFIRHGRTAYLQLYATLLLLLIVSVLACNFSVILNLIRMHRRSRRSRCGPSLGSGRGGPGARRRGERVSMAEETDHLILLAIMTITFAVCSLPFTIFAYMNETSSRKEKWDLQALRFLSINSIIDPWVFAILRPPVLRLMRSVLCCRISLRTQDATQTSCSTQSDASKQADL
Sequence of hERG (KCNH2) (Q12809 whole entry): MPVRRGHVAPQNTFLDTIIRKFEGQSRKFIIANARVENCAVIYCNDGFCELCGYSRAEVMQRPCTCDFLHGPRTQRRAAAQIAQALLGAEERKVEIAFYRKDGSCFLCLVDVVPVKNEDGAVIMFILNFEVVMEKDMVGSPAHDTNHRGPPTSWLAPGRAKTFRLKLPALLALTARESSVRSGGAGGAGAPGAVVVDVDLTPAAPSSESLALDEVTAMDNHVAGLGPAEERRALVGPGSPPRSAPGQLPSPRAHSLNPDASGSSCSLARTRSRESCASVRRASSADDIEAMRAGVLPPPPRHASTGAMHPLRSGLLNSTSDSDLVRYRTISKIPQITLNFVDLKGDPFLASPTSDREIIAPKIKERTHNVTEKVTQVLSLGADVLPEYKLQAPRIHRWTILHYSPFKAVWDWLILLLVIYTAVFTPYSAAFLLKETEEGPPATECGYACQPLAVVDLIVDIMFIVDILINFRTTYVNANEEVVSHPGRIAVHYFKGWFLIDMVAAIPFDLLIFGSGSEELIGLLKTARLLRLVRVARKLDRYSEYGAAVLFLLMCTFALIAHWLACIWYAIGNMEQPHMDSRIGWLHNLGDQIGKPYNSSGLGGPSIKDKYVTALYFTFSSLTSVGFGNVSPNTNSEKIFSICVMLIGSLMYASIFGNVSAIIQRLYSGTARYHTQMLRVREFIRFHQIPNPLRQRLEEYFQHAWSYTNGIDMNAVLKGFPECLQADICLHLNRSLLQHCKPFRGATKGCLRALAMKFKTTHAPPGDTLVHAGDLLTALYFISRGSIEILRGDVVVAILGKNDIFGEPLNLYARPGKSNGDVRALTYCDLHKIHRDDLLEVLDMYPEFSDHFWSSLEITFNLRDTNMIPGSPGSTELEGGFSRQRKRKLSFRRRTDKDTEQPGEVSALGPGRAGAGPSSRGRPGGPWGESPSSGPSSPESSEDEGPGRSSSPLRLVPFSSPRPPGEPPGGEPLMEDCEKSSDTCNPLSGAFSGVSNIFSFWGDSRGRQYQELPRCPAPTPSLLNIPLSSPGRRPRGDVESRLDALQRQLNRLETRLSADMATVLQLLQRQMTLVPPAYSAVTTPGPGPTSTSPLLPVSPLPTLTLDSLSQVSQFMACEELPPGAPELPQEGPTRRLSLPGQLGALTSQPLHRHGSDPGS
Sequence of Cytochrome P450 3A4 (P08684 whole entry): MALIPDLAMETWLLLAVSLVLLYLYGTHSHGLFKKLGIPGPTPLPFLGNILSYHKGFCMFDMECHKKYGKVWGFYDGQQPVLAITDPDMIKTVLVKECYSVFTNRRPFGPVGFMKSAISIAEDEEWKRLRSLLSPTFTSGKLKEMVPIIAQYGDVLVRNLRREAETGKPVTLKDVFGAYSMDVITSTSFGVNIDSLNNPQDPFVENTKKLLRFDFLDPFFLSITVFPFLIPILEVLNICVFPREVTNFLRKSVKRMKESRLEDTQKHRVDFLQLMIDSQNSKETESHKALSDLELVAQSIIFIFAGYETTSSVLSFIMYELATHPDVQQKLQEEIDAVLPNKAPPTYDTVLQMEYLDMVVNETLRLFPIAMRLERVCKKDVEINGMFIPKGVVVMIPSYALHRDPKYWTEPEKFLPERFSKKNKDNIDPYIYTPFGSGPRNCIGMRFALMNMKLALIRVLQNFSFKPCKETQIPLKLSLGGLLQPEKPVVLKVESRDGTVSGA
Sequence of Cytochrome P450 2C19 (P33261 whole entry): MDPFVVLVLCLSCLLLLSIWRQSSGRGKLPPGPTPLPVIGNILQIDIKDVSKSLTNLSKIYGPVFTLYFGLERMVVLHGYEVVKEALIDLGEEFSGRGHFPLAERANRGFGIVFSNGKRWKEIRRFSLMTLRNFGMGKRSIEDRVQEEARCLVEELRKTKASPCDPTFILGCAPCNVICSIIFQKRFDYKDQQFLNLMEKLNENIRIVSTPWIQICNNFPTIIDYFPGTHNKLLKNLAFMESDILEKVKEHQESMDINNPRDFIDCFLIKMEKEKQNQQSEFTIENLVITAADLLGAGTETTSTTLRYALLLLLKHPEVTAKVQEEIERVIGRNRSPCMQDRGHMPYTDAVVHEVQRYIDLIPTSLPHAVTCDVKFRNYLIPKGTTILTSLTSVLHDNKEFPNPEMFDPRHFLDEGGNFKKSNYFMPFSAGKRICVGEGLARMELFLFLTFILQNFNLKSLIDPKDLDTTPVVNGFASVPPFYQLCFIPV
Sequence of Cytochrome P450 2C9 (P11712 whole entry): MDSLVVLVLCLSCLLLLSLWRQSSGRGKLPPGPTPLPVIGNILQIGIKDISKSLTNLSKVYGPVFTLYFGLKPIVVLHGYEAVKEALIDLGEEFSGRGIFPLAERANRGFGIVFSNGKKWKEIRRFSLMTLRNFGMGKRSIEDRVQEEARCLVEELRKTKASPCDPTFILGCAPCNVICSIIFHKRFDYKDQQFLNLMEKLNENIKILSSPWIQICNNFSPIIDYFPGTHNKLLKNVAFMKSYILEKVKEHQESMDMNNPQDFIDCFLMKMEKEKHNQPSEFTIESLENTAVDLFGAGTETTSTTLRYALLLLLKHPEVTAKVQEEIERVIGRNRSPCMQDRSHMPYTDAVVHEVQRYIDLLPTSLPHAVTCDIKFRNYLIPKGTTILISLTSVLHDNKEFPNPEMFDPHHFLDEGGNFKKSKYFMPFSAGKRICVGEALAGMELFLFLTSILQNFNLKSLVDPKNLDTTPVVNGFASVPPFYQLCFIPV
Sequence of Cytochrome P450 2D6 (P10635 whole entry): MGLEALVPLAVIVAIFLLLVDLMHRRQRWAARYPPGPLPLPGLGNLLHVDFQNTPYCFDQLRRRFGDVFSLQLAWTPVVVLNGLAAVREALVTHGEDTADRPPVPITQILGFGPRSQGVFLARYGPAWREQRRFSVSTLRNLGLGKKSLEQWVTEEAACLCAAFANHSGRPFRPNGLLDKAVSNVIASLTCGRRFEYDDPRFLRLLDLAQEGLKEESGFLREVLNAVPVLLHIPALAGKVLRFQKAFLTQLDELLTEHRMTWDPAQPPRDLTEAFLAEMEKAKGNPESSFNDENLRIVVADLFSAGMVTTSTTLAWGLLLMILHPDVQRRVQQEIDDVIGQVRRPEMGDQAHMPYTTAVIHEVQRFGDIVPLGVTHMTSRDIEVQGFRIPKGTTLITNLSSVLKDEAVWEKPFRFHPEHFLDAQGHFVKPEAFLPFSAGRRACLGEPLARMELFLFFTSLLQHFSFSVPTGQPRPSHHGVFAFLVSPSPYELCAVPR

On to `CC(=O)Nc1cccc(-c2ccc(Cc3ocnc3C(=O)N(C)C)cc2)c1`, for which the IC50 came out at 12400 nM at Prostacyclin receptor [1] and 3580 nM at Prostacyclin receptor [2].

`CC(=O)Nc1cccc(-c2ccc(Cc3ocnc3C(=O)NCCc3ccccc3)cc2)c1`: the IC50 on Prostacyclin receptor [1] amounted to 721 nM; at Prostacyclin receptor [2], 138 nM.

For the molecule `CC(=O)Nc1cccc(-c2ccc(Cc3ocnc3C(=O)Nc3ccccc3)cc2)c1`, the IC50 is 3480 nM on Prostacyclin receptor [1] and 828 nM at Prostacyclin receptor [2].

Regarding `CC(=O)Nc1cccc(-c2ccc(Cc3ocnc3C(=O)N(C)CCc3ccccc3)cc2)c1`, the values for the IC50 at Prostacyclin receptor [1] and on Prostacyclin receptor [2] were 7160 nM and 2130 nM, respectively.

Turning to `CC(=O)Nc1cccc(-c2ccc(Cc3ocnc3C(=O)NC[C@H](C)c3ccccc3)cc2)c1`, the IC50 worked out at 53 nM at Prostacyclin receptor [1] and 51 nM on Prostacyclin receptor [2]. Moreover, the remaining at 0.5 h in [3] was 12%; in data set [4], 11%.

On to `CC(=O)Nc1cccc(-c2ccc(Cc3ocnc3C(=O)NC[C@@H](C)c3ccccc3)cc2)c1`, for which the half-inhibitory concentration (IC50) is 916 nM on Prostacyclin receptor [1] and 296 nM on Prostacyclin receptor [2].

As for `CC(=O)Nc1cccc(-c2ccc(Cc3ocnc3C(=O)N[C@H](Cc3ccccc3)C(=O)O)cc2)c1`, the IC50 on Prostacyclin receptor [1] is 4200 nM; at Prostacyclin receptor [2], 831 nM.

`CC(=O)Nc1cccc(-c2ccc(Cc3ocnc3C(=O)NCCc3ccccn3)cc2)c1`: the IC50 on Prostacyclin receptor [1] was determined as 7600 nM; at Prostacyclin receptor [2], 1010 nM.

Regarding `CC(=O)Nc1cccc(-c2ccc(Cc3ocnc3C(=O)NCCc3ccncc3)cc2)c1`, the values for the IC50 on Prostacyclin receptor [1] and on Prostacyclin receptor [2] were 4710 nM and 476 nM, respectively.

With `CC(=O)Nc1cccc(-c2ccc(Cc3ocnc3C(=O)NCc3ccccc3)cc2)c1`, the figures for the IC50 on Prostacyclin receptor [1] and on Prostacyclin receptor [2] were 561 nM and 66 nM, respectively. Moreover, the remaining at 0.5 h in data set [3] was 63%; in data set [4] it was 33%.

On to `CC(=O)Nc1cccc(-c2ccc(Cc3ocnc3C(=O)N[C@H]3C[C@@H]3c3ccccc3)cc2)c1`, for which the IC50 on Prostacyclin receptor [1] was 331 nM; at Prostacyclin receptor [2] it was 358 nM.

Turning to `CNC(=O)c1ncoc1Cc1ccc(-c2cccc(NC(C)=O)c2)cc1`, the IC50 on Prostacyclin receptor [1] is 12200 nM; on Prostacyclin receptor [2] it was 3310 nM.

Regarding `CC(=O)Nc1cccc(-c2ccc(Cc3ocnc3C(=O)NCCN(C)C)cc2)c1`, the half-maximal inhibitory concentration (IC50) at Prostacyclin receptor [1] is 34100 nM; on Prostacyclin receptor [2], 3310 nM.

For `CC(=O)Nc1cccc(-c2ccc(Cc3ocnc3C(=O)N[C@@H](Cc3ccccc3)C(=O)O)cc2)c1`, the IC50 at Cytochrome P450 1A2 is greater than 20000 nM; against Cytochrome P450 2C19, greater than 20000 nM; at Prostacyclin receptor [1], 476 nM; at Prostacyclin receptor [2], 16 nM; in data set [6] it was 24000 nM; against Cytochrome P450 2D6, greater than 20000 nM. The IC50 at Cytochrome P450 2C9 was 5100 nM; in [7] it was 32000 nM; on Cytochrome P450 3A4, greater than 20000 nM. Besides, the Papp in data set [5] was 5.5 ×10⁻⁶ cm/s. Besides, the remaining at 0.5 h in [3] amounted to 100%; in data set [4], 91%. Besides, at 20 µM the inhibition on hERG (KCNH2) was 5%.

Take `CC(=O)Nc1cccc(-c2ccc(Cc3ocnc3C(=O)NCCc3cccnc3)cc2)c1`: the half-maximal inhibitory concentration (IC50) was 4950 nM at Prostacyclin receptor [1] and 741 nM at Prostacyclin receptor [2].

Consider `CC(=O)Nc1cccc(-c2ccc(Cc3ocnc3C(=O)NC(C)c3ccccc3)cc2)c1` (racemic), for which the IC50 on Prostacyclin receptor [1] turned out to be 1230 nM; on Prostacyclin receptor [2] it was 278 nM.

With `CC(=O)Nc1cccc(-c2ccc(Cc3ocnc3C(=O)NCC(C)c3ccccc3)cc2)c1` (racemic), the IC50 at Prostacyclin receptor [1] is 77 nM.

By IC50 is commonly meant the midpoint of a concentration-inhibition curve. One may read the Papp as the rate of passage across a membrane or cell layer, normalised by area and donor concentration. Usually inhibition stands for how much of the control response was suppressed.
